Results from ChEMBL document CHEMBL3616473, “Identification and in silico prediction of metabolites of the model compound, tebufenozide by human CYP3A4 and CYP2C19” (Bioorg Med Chem, 2015).

Key:
[1] = Retention time of the compound by HPLC method; format: physicochemical
[2] = target: Cytochrome P450 3A4 (Homo sapiens, UniProt P08684); experiment: Drug level in yeast cells expressing human CYP3A4 assessed as human CYP3A4-mediated compound formation by pre-incubated with 200 uM tebufenozide for 2 mins at 37 degC before NADPH addition by LC/MS method; format: ADME, cell-based; conditions: recombinant enzyme
In short: (§1)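 Microsomes with 67 nM human P450 in 100 mM phosphate buffer, pH 7.4, preincubated 2 min at 37 °C. Reaction started with NADPH (1 mM final) at 37 °C and stopped at various times with two volumes of acetonitrile and shaking. After centrifugation (7,000 G, 10 min), the acetonitrile phase was analysed by HPLC and by LC/MS (ESI positive mode, m/z 100-500).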

[3] = target: Cytochrome P450 2C19 (Homo sapiens, UniProt P33261); experiment: Drug level in yeast cells expressing human CYP2C19 assessed as human CYP2C19-mediated compound formation by pre-incubated with 200 uM tebufenozide for 2 mins at 37 degC before NADPH addition by LC/MS method; format: ADME, cell-based; conditions: recombinant enzyme; in short: as §1
[4] = Selectivity index, ratio of Km for human CYP3A4-mediated metabolite-M1 formation to Km for human CYP2C19-mediated metabolite-M1 formation; conditions: recombinant enzyme
[5] = Selectivity index, ratio of Vmax for human CYP3A4-mediated metabolite-M1 formation to Vmax for human CYP2C19-mediated metabolite-M1 formation; conditions: recombinant enzyme
In short: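 Microsomes with 67 nM human CYP3A4 or CYP2C19 in 100 mM phosphate buffer, pH 7.4, with tebufenozide (1–50, 2% acetonitrile), preincubated 2 min at 37 °C. NADPH (1 mM final) was added, and reactions were stopped with acetonitrile after 5 min (CYP3A4) or 10 min (CYP2C19). M1 was quantified by HPLC, and Km and Vmax were fitted from rate (mol/min/mol P450) against substrate concentration.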

Chain of Cytochrome P450 2C19 (P33261 whole entry): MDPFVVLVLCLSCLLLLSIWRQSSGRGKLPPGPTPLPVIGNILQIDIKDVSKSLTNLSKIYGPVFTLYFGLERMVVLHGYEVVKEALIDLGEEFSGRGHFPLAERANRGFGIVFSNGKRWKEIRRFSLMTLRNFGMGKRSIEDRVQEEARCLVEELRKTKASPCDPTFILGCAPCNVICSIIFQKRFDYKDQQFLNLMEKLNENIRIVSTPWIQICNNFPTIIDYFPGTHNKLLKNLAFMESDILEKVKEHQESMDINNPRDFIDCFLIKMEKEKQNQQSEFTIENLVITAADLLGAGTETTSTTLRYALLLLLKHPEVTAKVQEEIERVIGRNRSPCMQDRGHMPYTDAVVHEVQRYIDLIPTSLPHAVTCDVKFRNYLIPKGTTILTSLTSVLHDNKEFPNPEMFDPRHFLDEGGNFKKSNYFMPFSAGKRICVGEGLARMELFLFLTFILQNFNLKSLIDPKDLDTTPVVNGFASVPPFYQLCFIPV
Chain of Cytochrome P450 3A4 (P08684 whole entry): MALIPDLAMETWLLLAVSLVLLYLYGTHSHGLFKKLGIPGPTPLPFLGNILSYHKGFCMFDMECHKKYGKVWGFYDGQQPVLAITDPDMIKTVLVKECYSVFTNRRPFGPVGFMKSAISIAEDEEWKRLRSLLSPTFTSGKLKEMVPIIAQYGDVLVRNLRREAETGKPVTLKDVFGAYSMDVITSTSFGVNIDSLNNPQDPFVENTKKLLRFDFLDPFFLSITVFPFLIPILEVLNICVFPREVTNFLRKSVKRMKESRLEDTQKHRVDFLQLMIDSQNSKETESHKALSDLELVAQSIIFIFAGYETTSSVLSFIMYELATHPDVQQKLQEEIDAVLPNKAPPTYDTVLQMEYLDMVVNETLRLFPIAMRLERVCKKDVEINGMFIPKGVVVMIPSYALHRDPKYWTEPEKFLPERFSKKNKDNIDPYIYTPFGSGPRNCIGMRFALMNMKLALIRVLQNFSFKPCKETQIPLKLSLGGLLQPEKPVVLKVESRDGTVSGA

| Retention_time [1] | Drug metabolism [2] | Drug metabolism [3] | Compound | Ratio [4] | Ratio [5] |
| --- | --- | --- | --- | --- | --- |
| 12 min | – | metabolite_detected | CC(=O)c1ccc(C(=O)NN(C(=O)c2cc(C)cc(C)c2)C(C)(C)C)cc1 | – | – |
| 15 min | – | metabolite_detected | C=Cc1ccc(C(=O)NN(C(=O)c2cc(C)cc(C)c2)C(C)(C)C)cc1 | – | – |
| 9.5 min | metabolite_detected | metabolite_detected | Cc1cc(C)cc(C(=O)N(NC(=O)c2ccc(C(C)O)cc2)C(C)(C)C)c1 (racemic) | – | – |

More lines, now with the values behind:

| Compound | Retention_time [1] | Drug metabolism [2] | Drug metabolism [3] | Ratio [4] | Ratio [5] |
| --- | --- | --- | --- | --- | --- |
| CCc1ccc(C(=O)NN(C(=O)c2cc(C)cc(CO)c2)C(C)(C)C)cc1 | 10.5 min | metabolite_detected | – | – | – |
| CCc1ccc(C(=O)NN(C(=O)c2cc(C)cc(C)c2)C(C)(C)CO)cc1 | 14.5 min | metabolite_detected | – | – | – |
| CCc1ccc(C(=O)NN(C(=O)c2cc(C)cc(C)c2)C(C)(C)C)cc1 [TEBUFENOZIDE] | – | – | – | 4 | 6 |
